Results published in ChEMBL document CHEMBL5335771, “Thioxanthenone-based derivatives as multitarget therapeutic leads for Alzheimer's disease” (Eur J Med Chem, 2023).

What was measured:
[1] = target: Amyloid-beta precursor protein (Homo sapiens, UniProt P05067); experiment: Inhibition of amyloid beta 40 peptide (unknown origin) aggregation incubated for 2 hr by ThT fluorescence based spectrofluorimetric analysis
Outline: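 Aβ40 peptide aggregation enhanced with 2% HFIP; thioflavin T fluorescence read-out; run in triplicate.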

[2] = target: T1, Microtubule-associated protein tau (Homo sapiens, UniProt P10636); experiment: Inhibition of tau (unknown origin) aggregation expressed in Escherichia coli BL21 (DE3) at 10 uM relative to control
Outline: (§1)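 E. coli BL21(DE3) carrying pTARA (T7 RNA polymerase under PBAD) and pRKT42 (four-repeat tau) grown at 37 °C in M9 with 0.5% glucose, antibiotics and 250 μM ThS to OD600 0.6. […] ThS fluorescence ex 430/em 485 nm, normalized to tau-expressing cells (100%) and non-expressing cells (0%); OD600 checked for growth.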
Target sequence in this assay (P10636 whole entry): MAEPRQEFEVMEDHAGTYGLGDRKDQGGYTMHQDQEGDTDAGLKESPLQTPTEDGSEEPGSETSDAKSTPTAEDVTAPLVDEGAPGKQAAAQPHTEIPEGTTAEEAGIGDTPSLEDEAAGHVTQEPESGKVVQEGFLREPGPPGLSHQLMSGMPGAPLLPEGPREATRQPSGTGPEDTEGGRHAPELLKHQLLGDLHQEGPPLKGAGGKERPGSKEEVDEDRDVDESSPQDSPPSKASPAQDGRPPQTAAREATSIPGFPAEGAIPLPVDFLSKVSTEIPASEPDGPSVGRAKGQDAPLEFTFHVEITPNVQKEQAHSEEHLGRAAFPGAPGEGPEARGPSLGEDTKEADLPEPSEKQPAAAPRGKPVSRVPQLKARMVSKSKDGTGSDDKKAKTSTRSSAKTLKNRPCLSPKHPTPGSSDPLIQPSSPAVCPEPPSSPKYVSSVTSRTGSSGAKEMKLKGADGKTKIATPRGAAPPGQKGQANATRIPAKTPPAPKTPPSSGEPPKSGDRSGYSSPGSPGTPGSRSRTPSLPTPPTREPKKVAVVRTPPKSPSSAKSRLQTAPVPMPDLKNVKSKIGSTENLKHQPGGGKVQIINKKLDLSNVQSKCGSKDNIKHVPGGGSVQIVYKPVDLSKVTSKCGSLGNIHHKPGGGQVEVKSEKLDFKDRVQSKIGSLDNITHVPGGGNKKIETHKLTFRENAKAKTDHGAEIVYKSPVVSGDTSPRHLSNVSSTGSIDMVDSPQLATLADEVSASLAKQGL

Cholinesterase [3] = target: Cholinesterase (Equus caballus, UniProt P81908); experiment: Inhibition of equine serum BChE using butyrylthiocholine iodide as substrate preincubated for 20 mins followed by substrate addition by DTNB reagent based Ellman's method; assay type: cell-free
Sequence of Cholinesterase (Equus caballus, UniProt P81908) (P81908 whole entry): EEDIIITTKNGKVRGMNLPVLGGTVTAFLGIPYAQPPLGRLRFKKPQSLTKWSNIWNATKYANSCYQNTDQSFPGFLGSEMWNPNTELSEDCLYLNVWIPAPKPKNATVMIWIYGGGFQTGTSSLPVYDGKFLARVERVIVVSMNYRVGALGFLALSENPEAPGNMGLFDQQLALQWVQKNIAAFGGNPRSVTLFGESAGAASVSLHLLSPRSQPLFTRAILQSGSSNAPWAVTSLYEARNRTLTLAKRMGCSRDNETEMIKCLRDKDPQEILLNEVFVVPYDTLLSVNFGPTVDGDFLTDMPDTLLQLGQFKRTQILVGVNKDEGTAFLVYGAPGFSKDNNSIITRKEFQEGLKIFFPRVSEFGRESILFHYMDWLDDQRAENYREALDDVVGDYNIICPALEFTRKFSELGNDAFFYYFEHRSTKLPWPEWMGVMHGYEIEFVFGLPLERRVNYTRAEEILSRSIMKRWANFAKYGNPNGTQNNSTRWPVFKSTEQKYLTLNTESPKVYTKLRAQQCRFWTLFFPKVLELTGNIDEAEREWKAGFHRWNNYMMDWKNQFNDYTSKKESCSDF

Cholinesterase [4] = target: Cholinesterase (Homo sapiens, UniProt P06276); experiment: Inhibition of human recombinant BChE using acetylthiocholine iodide as substrate preincubated for 20 mins followed by substrate addition by DTNB reagent based Ellman's method
Sequence of Cholinesterase (Homo sapiens, UniProt P06276) (P06276 whole entry): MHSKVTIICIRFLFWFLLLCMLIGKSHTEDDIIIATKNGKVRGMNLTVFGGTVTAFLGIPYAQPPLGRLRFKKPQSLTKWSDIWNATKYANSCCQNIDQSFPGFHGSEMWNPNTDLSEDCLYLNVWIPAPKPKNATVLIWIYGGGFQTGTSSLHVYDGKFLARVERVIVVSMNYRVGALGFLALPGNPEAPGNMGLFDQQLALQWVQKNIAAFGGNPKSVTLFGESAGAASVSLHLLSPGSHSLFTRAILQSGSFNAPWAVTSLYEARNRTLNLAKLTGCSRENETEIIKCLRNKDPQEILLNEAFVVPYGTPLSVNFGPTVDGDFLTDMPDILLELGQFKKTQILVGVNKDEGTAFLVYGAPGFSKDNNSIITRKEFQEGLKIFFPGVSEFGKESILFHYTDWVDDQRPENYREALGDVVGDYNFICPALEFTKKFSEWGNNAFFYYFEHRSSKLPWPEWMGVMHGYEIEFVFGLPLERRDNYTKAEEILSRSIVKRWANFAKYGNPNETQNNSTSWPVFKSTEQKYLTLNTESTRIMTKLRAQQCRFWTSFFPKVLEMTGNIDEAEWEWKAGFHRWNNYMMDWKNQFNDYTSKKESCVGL
Outline: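 Human BChE was assayed by the Ellman spectrophotometric method. IC50 values are means of three independent experiments, each run in triplicate.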

Acetylcholinesterase [5] = target: Acetylcholinesterase (Electrophorus electricus, UniProt O42275); experiment: Inhibition of electric eel AChE using acetylthiocholine iodide as substrate preincubated for 20 mins followed by substrate addition by DTNB reagent based Ellman's method
Sequence of Acetylcholinesterase (Electrophorus electricus, UniProt O42275) (O42275 whole entry): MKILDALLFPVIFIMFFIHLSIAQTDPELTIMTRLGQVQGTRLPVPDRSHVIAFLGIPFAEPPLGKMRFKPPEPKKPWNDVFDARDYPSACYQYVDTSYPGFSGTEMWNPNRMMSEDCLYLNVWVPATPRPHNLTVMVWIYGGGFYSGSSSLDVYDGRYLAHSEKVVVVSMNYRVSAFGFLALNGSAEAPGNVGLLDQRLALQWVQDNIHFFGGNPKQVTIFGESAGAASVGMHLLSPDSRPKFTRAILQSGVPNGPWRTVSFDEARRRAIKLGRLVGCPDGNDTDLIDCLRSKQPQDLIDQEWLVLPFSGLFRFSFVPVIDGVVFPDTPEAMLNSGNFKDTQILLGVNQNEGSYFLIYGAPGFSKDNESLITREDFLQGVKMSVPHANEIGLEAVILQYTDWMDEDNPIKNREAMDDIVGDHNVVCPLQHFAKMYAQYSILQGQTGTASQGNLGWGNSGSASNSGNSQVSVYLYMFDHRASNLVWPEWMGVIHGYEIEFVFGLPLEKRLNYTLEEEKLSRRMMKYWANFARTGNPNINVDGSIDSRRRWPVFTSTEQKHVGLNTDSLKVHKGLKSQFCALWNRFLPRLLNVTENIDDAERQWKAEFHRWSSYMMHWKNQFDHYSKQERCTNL

Acetylcholinesterase [6] = target: Acetylcholinesterase (Homo sapiens, UniProt P22303); experiment: Inhibition of human recombinant AChE using acetylthiocholine iodide as substrate preincubated for 20 mins followed by substrate addition by DTNB reagent based Ellman's method
Sequence of Acetylcholinesterase (Homo sapiens, UniProt P22303) (P22303 whole entry): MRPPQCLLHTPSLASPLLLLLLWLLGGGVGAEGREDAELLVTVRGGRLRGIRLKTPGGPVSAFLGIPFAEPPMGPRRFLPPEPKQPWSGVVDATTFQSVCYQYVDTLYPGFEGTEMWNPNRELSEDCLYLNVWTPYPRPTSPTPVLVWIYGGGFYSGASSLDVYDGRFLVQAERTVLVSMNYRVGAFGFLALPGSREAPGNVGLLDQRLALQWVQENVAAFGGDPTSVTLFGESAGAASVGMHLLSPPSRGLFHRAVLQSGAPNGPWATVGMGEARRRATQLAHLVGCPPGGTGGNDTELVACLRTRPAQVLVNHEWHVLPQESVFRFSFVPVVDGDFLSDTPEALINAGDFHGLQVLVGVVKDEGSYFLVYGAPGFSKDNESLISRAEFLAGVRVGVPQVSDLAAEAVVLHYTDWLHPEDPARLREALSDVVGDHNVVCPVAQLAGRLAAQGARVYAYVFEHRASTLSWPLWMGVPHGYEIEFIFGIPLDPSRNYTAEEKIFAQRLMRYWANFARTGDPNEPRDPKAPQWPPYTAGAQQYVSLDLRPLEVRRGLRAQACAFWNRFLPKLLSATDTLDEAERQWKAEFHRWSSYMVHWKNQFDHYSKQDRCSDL

[7] = target: T1, Microtubule-associated protein tau; experiment: Inhibition of tau (unknown origin) aggregation expressed in Escherichia coli BL21 (DE3); outline: as §1
Target sequence in this assay (P10636 whole entry): as the sequence (P10636 whole entry) above

[8] = target: T1, Microtubule-associated protein tau; experiment: Inhibition of PHF6 peptide (unknown origin) aggregation at 10 uM measured after 3 hrs by thioflavin T fluorescence based fluorimetric analysis relative to control
Target sequence in this assay (P10636 whole entry, looked up): as the sequence (P10636 whole entry) above

Sequence of Amyloid-beta precursor protein (P05067 whole entry): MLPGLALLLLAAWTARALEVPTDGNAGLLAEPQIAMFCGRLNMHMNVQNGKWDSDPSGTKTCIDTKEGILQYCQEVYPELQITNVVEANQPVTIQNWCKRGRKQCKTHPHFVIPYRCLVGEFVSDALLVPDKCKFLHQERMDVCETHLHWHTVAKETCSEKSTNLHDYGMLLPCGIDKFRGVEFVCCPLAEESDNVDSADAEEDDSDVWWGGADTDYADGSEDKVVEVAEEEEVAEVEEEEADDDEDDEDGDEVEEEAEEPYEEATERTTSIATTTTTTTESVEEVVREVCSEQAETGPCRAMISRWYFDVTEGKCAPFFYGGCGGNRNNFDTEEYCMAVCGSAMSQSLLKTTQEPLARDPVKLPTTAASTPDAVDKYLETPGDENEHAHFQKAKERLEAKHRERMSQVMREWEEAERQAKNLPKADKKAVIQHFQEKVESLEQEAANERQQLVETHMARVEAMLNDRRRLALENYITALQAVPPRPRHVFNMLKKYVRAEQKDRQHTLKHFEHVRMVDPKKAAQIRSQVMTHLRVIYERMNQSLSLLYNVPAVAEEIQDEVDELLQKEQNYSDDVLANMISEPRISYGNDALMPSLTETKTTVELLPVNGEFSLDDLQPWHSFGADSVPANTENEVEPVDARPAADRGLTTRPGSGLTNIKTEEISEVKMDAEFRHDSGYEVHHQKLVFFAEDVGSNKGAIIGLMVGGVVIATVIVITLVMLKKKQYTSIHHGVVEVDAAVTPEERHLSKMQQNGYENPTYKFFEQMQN

| Compound | IC50 [1] | inhibition [2] | IC50 (Cholinesterase [3]) | IC50 (Cholinesterase [4]) | IC50 (Acetylcholinesterase [5]) | IC50 (Acetylcholinesterase [6]) | IC50 [7] | inhibition [8] |
| --- | --- | --- | --- | --- | --- | --- | --- | --- |
| Cc1ccc(NC[C@@H]2CCCN3CCCC[C@H]23)c2c(=O)c3ccccc3oc12 | 48 µM | 35% |  |  |  |  |  |  |
| COc1ccc2sc3c(N)ccc(NCC[C@@H]4CCCN5CCCC[C@H]45)c3c(=O)c2c1 | 13 µM | 33% | 0.15 µM | 0.99 µM | 1.9 µM | 2.4 µM |  |  |
| Cc1ccc(NCCCSC[C@@H]2CCCN3CCCC[C@H]23)c2c(=O)c3ccccc3sc12 | 4.3 µM |  | 0.088 µM | 0.007 µM | 0.18 µM | 7.84 µM | 20 µM |  |
| COc1ccc2sc3c(C)ccc(NC[C@@H]4CCCN5CCCC[C@H]45)c3c(=O)c2c1 | 4.3 µM |  |  |  |  |  | 5.5 µM |  |
| Cc1ccc(NCCC[C@@H]2CCCN3CCCC[C@H]23)c2c(=O)c3cc(O)ccc3sc12 | 2.9 µM |  |  |  |  |  | 7.3 µM | > 80% |
| COc1ccc2sc3c([N+](=O)[O-])ccc(NC[C@@H]4CCCN5CCCC[C@H]45)c3c(=O)c2c1 | 11 µM | 32% |  |  |  |  |  |  |
| Nc1ccc(NC[C@@H]2CCCN3CCCC[C@H]23)c2c(=O)c3ccccc3sc12 | 14 µM |  |  |  |  |  | 8.6 µM |  |
| CCN(CC)CCCNc1ccc(N)c2sc3ccc(OC)cc3c(=O)c12 | 21 µM | 24% |  |  |  |  |  | > 80% |
| Cc1ccc(NC[C@@H]2CCCN3CCCC[C@H]23)c2c(=O)c3cc(O)ccc3sc12 | 5.9 µM |  |  |  |  |  | 9.1 µM |  |
| COc1ccc2sc3c([N+](=O)[O-])ccc(NCC[C@@H]4CCCN5CCCC[C@H]45)c3c(=O)c2c1 | 9.1 µM |  | 0.15 µM | 1.82 µM | 2.3 µM | 4.75 µM | 6.9 µM |  |
